This is an account of results in ChEMBL document CHEMBL3877273, “Synthesis and evaluation of N-substituted 2-amino-4,5-diarylpyrimidines as selective adenosine A1 receptor antagonists” (Eur J Med Chem, 2017).

Assay [1] concerns the target T1, Adenosine receptor A2a (Homo sapiens, UniProt P29274). Description: Displacement of [3H]ZM241385 from recombinant human adenosine A2A receptor expressed in HEK293 cell membranes after 2 hrs by beta scintillation counting method. An outline of the steps:
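Membranes from HEK293 cells stably expressing human A2A receptor were used in radioligand competition with [3H]ZM241385. Ki was reported as mean ± SEM, n = 3.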
Background: Displacement assays read how much labelled ligand stays bound in the presence of the test substance.

In assay [2] the target is T2, Adenosine receptor A1 (Homo sapiens, UniProt P30542).
T2 sequence (P30542 whole entry): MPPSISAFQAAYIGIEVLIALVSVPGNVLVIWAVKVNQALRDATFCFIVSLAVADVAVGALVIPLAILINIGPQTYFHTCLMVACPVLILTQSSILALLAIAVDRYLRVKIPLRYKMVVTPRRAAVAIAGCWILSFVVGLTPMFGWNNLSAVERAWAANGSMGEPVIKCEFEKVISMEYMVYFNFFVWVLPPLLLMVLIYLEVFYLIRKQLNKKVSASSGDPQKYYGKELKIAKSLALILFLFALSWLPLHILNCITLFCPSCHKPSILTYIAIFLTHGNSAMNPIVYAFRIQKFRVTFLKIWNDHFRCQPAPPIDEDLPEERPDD
Description: Displacement of [3H]DPCPX from recombinant human adenosine A1 receptor expressed in CHO cell membranes after 1 hr by beta scintillation counting method.

For assay [3], the target named is T1, Adenosine receptor A2a. Kind of assay: Displacement of [3H]ZM241385 from recombinant human adenosine A2A receptor expressed in HEK293 cell membranes at 1 uM after 2 hrs by beta scintillation counting method relative to control. An outline of the steps:
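Single-concentration screen on membranes from HEK293 cells stably expressing human A2A receptor. Test ligand at 1 µM, measured against specific [3H]ZM241385 binding and given as % displacement. Two independent experiments (n = 2), each value reported.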

Assay [4] has as its target T3, Adenosine receptor A3 (Homo sapiens) (UniProt P0DMS8).
T3 sequence (whole entry): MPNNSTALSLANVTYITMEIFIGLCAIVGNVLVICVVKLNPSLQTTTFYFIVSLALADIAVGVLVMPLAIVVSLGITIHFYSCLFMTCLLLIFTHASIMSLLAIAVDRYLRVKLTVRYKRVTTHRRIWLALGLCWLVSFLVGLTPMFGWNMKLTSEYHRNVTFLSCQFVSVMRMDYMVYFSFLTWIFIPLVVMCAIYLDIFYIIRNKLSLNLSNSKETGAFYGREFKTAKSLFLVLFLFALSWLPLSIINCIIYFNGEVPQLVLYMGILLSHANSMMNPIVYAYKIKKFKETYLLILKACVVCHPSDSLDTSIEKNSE
Description: Displacement of [3H]PSB11 from recombinant human adenosine A3 receptor expressed in CHO cell membranes at 1 uM after 1 hr by […] method relative to control.

A further assay has as its target T4, Adenosine receptor A2b (Homo sapiens, UniProt P29275).
T4 sequence (P29275 whole entry): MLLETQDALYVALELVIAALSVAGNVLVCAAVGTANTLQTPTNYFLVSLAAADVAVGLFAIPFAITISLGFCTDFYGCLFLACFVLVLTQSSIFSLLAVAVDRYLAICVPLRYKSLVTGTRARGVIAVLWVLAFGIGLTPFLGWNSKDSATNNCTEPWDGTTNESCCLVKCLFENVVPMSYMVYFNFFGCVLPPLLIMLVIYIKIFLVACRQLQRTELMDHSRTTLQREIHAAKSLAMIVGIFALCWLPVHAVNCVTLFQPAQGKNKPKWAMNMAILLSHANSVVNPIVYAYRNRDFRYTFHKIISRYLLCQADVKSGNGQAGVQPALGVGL
Kind of assay: Displacement of [3H]PSB603 from recombinant human adenosine A2B receptor expressed in CHO cell membranes after 1 hr by beta scintillation counting method.

For assay [5], the target named is T2, Adenosine receptor A1. Kind of assay: Inverse agonist activity at recombinant human adenosine A1 receptor expressed in CHO cell membranes assessed as […] of [35S]GTPgammaS binding preincubated for 30 mins followed by [35S]GTPgammaS addition measured after 90 mins by beta scintillation counting method. Type of assay: functional. (Binding of GTPγS marks nucleotide exchange on a G protein.)

Assay [6] concerns the target T5, Adenosine receptor A2b (Homo sapiens) (UniProt P29275).
T5 sequence (whole entry): T4 sequence (P29275 whole entry)
Description: Displacement of [3H]PSB603 from recombinant human adenosine A2B receptor expressed in CHO cell membranes at 1 uM after 1 hr by beta scintillation counting method relative to control.

By Ki is commonly meant a measure of affinity in units of concentration, obtained from inhibition or displacement. Broadly, the inhibition is the percentage by which the read-out fell short of the control. By IC50 is commonly meant the concentration that gives 50% inhibition. For orientation: EC50 means the concentration that produces a half-maximal response.

T1 sequence (P29274 whole entry): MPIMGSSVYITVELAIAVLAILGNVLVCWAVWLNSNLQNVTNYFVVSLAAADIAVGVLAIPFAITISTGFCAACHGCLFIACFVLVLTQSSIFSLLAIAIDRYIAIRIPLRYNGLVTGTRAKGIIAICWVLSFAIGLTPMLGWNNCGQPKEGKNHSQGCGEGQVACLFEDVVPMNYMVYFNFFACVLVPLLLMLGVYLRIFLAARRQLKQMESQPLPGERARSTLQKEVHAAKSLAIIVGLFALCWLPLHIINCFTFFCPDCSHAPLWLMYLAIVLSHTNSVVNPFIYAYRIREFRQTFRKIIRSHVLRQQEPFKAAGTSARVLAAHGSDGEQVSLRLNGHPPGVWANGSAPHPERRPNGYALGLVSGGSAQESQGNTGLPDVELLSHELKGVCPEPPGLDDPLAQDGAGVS

`O[C@H]1CC[C@H](Nc2ncc(-c3ccnc(C4CC4)c3)c(-c3ccccc3)n2)CC1`: the Ki worked out at 65 nM at Adenosine receptor A2a [1] and 1.06 nM at Adenosine receptor A1 [2].

Consider `Oc1ccc(-c2cnc(N[C@H]3CC[C@H](O)CC3)nc2-c2ccccc2)cc1Cl`, for which the Ki at Adenosine receptor A2a [1] came to 7.2 nM. As to `COc1ccc(-c2cnc(N)nc2-c2ccccc2)cc1OC`, the Ki at Adenosine receptor A1 [2] is 104 nM. On the same count and under the same terms, under `Nc1ncc(-c2cccc(O)c2)c(-c2ccccc2)n1` stands 144 nM.

With `OCCCNc1ncc(-c2cccc(Cl)c2)c(-c2ccccc2)n1`, at Adenosine receptor A1 [2], the inhibition constant Ki is 59 nM. In addition, the inhibition at Adenosine receptor A2a [3] is 9.5%.

On to `CCCC(=O)Nc1ncc(-c2cccc(Cl)c2)c(-c2ccccc2)n1`, for which the Ki on Adenosine receptor A1 [2] worked out at 106 nM. Consider `O[C@H]1CC[C@H](Nc2ncc(-c3ccc4ccccc4c3)c(-c3ccccc3)n2)CC1`, for which the values for the inhibition in assay [4] and in assay [6] were 9% and 48%, respectively. Also, the IC50 on Adenosine receptor A2b came to 1000 nM. Further, the EC50 on Adenosine receptor A1 [5] worked out at 166 nM.

Take `Nc1ncc(-c2ccc(O)c(O)c2)c(-c2ccccc2)n1`: the results for the Ki on Adenosine receptor A2a [1] and at Adenosine receptor A1 [2] were 4.7 nM and 12 nM, respectively. For `Nc1ncc(-c2cccc(Cl)c2)c(-c2ccccc2)n1` the same measures were 120 nM and 55 nM. The like results for `COc1ccc(-c2cnc(N)nc2-c2ccccc2)cc1Cl` were, in that order, 251 nM and 30 to 95 nM.

For `COc1cccc(-c2cnc(N)nc2-c2ccccc2)c1`, the values for the Ki on Adenosine receptor A2a [1] and on Adenosine receptor A1 [2] were 154 nM and 54 nM, respectively. For `Nc1ncc(-c2cccc(C(F)(F)F)c2)c(-c2ccccc2)n1` the same measures were 98 nM and 14 nM. As for `O[C@H]1CC[C@H](Nc2ncc(-c3cccc(Cl)c3)c(-c3ccccc3)n2)CC1`, the inhibition in assay [4] amounted to 3%; at Adenosine receptor A2a [3] it was 1.4%; in assay [6], 27%. At Adenosine receptor A1 [2], the Ki turned out to be 30 nM. Also, the 50% effective concentration (EC50) on Adenosine receptor A1 [5] was determined as 278 nM. On to `Clc1cccc(-c2cnc(NC3CCCC3)nc2-c2ccccc2)c1`, for which the Ki at Adenosine receptor A1 [2] is 94 nM. Moreover, on Adenosine receptor A2a [3], the inhibition was found to be 23%. `Nc1ncc(-c2ccncc2)c(-c2ccccc2)n1`: the results for the Ki at Adenosine receptor A2a [1] and on Adenosine receptor A1 [2] were 108 nM and 17 nM, respectively. In the case of `Nc1ncc(-c2ccc(F)cc2)c(-c2ccccc2)n1`, at Adenosine receptor A1 [2], the Ki was determined as 160 nM. The same measure, in the same setting: the figure for `OCCNc1ncc(-c2cccc(Cl)c2)c(-c2ccccc2)n1` is 180 nM.

For `Nc1ncc(-c2ccc(O)c(Cl)c2)c(-c2ccccc2)n1`, the Ki at Adenosine receptor A2a [1] is 1.3 nM; on Adenosine receptor A1 [2] it was 0.46 nM.

For `Nc1ncc(-c2ccc3ccccc3c2)c(-c2ccccc2)n1`, the results for the Ki at Adenosine receptor A2a [1] and on Adenosine receptor A1 [2] were 129 nM and 18 nM, respectively. Take `Cc1cccc(-c2cnc(N)nc2-c2ccccc2)c1`: the Ki on Adenosine receptor A1 [2] is 205 nM. Regarding `Nc1ncc(-c2ccc(O)cc2)c(-c2ccccc2)n1`, the figures for the Ki at Adenosine receptor A2a [1] and on Adenosine receptor A1 [2] were 1.3 nM and 1.4 nM, respectively. Regarding `Nc1ncc(-c2ccc(Cl)c(Cl)c2)c(-c2ccccc2)n1`, the Ki on Adenosine receptor A1 [2] was determined as 38 nM. Besides, the inhibition at Adenosine receptor A2a [3] came to 41%.

For `OCCCCNc1ncc(-c2cccc(Cl)c2)c(-c2ccccc2)n1`, at Adenosine receptor A1 [2], the Ki was found to be 130 nM. Besides, the inhibition on Adenosine receptor A2a [3] stood at 13%.

For `Nc1ncc(-c2ccnc(C3CC3)c2)c(-c2ccccc2)n1`, the Ki turned out to be 36 nM on Adenosine receptor A2a [1] and 1.76 nM on Adenosine receptor A1 [2].
